Experimental data from ChEMBL document CHEMBL1157098, “AMP-activated protein kinase (AMPK) activation by benzofurans and coumestans isolated from Erythrina abyssinica” (J Nat Prod, 2010).
The source made the active and inactive calls. No cut-off for these calls is given here.

Tests used:
Type in all cases: cell-based
[1] = molecular target: 5'-AMP-activated protein kinase catalytic subunit alpha-1 (Mus musculus) (UniProt Q5EG47); assay: Activation of AMPKalpha in differentiated mouse C2C12 cells assessed as phosphorylated-AMPK level at 10 uM after 30 mins by Western blot analysis relative to control
Sequence of 5'-AMP-activated protein kinase catalytic subunit alpha-1 (Mus musculus) (Q5EG47 whole entry): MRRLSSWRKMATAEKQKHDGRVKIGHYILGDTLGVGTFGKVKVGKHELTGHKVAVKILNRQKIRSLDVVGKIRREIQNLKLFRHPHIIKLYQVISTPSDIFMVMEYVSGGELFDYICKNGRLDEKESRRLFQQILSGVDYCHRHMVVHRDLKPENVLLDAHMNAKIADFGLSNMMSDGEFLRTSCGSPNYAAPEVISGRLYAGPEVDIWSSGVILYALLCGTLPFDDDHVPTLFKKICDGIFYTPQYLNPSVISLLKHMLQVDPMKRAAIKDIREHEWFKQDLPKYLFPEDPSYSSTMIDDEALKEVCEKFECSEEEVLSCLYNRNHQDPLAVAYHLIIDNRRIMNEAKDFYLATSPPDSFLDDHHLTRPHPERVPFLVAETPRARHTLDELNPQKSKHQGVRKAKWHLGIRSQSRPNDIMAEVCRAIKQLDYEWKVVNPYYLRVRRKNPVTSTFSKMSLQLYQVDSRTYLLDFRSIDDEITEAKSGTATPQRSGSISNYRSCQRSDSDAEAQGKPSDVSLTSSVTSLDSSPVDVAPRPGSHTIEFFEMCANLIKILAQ
In short: (§1)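 C2C12 myoblasts seeded at 10^5 cells/well and differentiated at confluence in DMEM with 5% horse serum, medium changed every 48 h until myotubes formed. Myotubes exposed to compounds for 30 min, lysed in EBC buffer (50 mM Tris-HCl pH 7.6, 120 mM NaCl, 1 mM EDTA, 0.5% NP-40, 50 mM NaF). About 30 µg protein immunoblotted for phospho-AMPKα Thr172, phospho-ACC Ser79, total AMPK, β-actin.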

[2] = molecular target: 5'-AMP-activated protein kinase catalytic subunit alpha-1 (Mus musculus) (UniProt Q5EG47); assay: Activation of AMPKalpha in differentiated mouse C2C12 cells assessed as phosphorylated-ACC level at 10 uM after 30 mins by Western blot analysis relative to control; in short: as §1
[3] = molecular target: 5'-AMP-activated protein kinase catalytic subunit alpha-1 (Mus musculus) (UniProt Q5EG47); assay: Activation of AMPKalpha in differentiated mouse C2C12 cells assessed as change in AMPK level at 10 uM after 30 mins by Western blot analysis relative to control; in short: as §1

Activity [1] | Activity [2] | Activity [3] | Structure (SMILES)
Active | Active | inactive | COc1ccc2c(C=O)c(-c3ccc(O)cc3O)oc2c1CC=C(C)C
Active | Active | inactive | CC(C)=CCc1c(O)ccc2c1oc1c3ccc(O)cc3oc(=O)c21
inactive | inactive | inactive | CC(C)=CCc1cc(-c2oc3c(CC=C(C)C)c(O)ccc3c2C=O)c(O)cc1O
Active | Active | inactive | CC(C)=CCc1cc2c(cc1O)oc(=O)c1c3ccc(O)c(CC=C(C)C)c3oc21
– | Active | inactive | CC(C)=CCc1cc(-c2oc3c(CC=C(C)C)c(O)ccc3c2C(=O)O)c(O)cc1O
inactive | inactive | inactive | COc1cc(C2(C=O)COc3cc(O)ccc32)c(OC)cc1O (stereo not drawn)
inactive | inactive | inactive | COc1cc([C@@H]2COc3cc(O)ccc32)c(OC)cc1O
Active | Active | inactive | COc1ccc2c(oc3c4ccc(O)cc4oc(=O)c23)c1CC=C(C)C
